Results of several laboratories.
Protocols differ between the studies behind these lines.
Target: G protein-coupled receptor kinase 4 (GRK4, Homo sapiens, UniProt P32298)

test	setting	endpoint	result	SMILES
enzyme activity, inhibitor	1 µM	inhibition	8%	C=CC(=O)N1CCC([C@@H]2CCNc3c(C(N)=O)c(-c4ccc(Oc5ccccc5)cc4)nn32)CC1
binding, competition with immobilised ligand	1 µM	remaining binding	87%	C[C@]1(O)CCCN(c2nc(Nc3ccc(S(=O)(=O)N[C@H]4CC[C@H](CN5CCN(c6ccc(C7CCC(=O)NC7=O)cc6F)CC5)CC4)cc3F)ncc2C(F)(F)F)C1 (stereo partly drawn)
enzyme activity, inhibitor	1 µM	inhibition	3%	C=CC(=O)N1CCC[C@@H](n2nc(-c3ccc(Oc4ccccc4)cc3)c3c(N)ncnc32)C1
enzyme activity, inhibitor	1 µM	activity vs control	112%	CC(C)S(=O)(=O)c1ccc2nccc(Nc3ccc4sc(C5CCCC5)nc4c3)c2c1
binding, competition with immobilised ligand	1 µM	remaining binding	100%	CNS(=O)(=O)c1ccc(Nc2ncc(C(F)(F)F)c(N3CCC[C@](C)(O)C3)n2)c(C)c1
binding	1 µM	remaining binding	4.5%	CN1CCN(C(=O)c2ccc(NC(=O)Nc3ccc(N(C)c4ccnc(Nc5ccc(CS(C)(=O)=O)cc5)n4)cc3)cc2)CC1
binding, competition with immobilised ligand	0.5 µM	remaining binding	93%	CCCCC(=O)Nc1ccc(-c2ccc3ncn(CCC)c(=O)c3c2)cn1
binding	1 µM	remaining binding	99%	Cc1ccc(NC(=O)c2ccnc(C(F)(F)F)c2)cc1-c1cc(OCCO)nc(N2CCOCC2)c1
binding	0.1 µM	remaining binding	13%	C1=C/COCc2cc(ccc2OCCN2CCCC2)Nc2nccc(n2)-c2cccc(c2)COC/1
